GSK3 alpha inh = blocks human GSK-3 alpha kinase; 320,000 compounds, 0.1% hits; P49840; AID 2650; inhibition, % at 10 µM; ADP-Glo luminescence, 60 min;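 active means more than half of replicates show inhibition above 20%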;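 further: GST-tagged GSK-3 alpha with peptide substrate and 25 µM ATP; 0% = DMSO neutral wells and 100% = GW8510 positive control wells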
GSK3beta inhib = inhibitors of human GSK3beta kinase. P49841. AID 2097. 300,000 compounds, 0.038% hits. activity score (negative = inhibition), % at 10 µM. GST-GSK3beta kinase, ADP-Glo luminescence, 60 min; stronger effect = lower value;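 active means more than half of replicate wells score below -50%, meaning over 50% inhibition versus plate controls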;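 further: 0% = median DMSO wells and -100% = median GW8510 positive control wells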
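test system = GST-tagged human GSK3beta kinase, cell-free | reagent = 25 µM ATP with peptide substrate | dosing = one dose of 10 µM per compound | schedule = 60 min reaction, RT | detection = luminescent ADP-Glo measurement of ADP formed | control set = DMSO neutral wells and GW8510 at 20 µM as positive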
MEKK3 PB1 HTS = MEKK3-MEK5 PB1 interaction, increase or decrease; Q99759; bead-based flow cytometry, Alexa488-MEK5 binding to MEKK3; actives lie on both sides; 0 = blocked by unlabeled MEK5, 100 = vehicle; binding response (% of control), % at 10 µM; 290,000 compounds, 1.4% hits; AID 1529;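 active means binding response more than 3 SD above or below the average of its plate-row segment, actives on both sides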;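 further: Alexa488 bead fluorescence after subtracting the streptavidin-only scavenger bead signal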
MEKK2mut PB1 HTS = signal of MEK5 binding to mutant human MEKK2 PB1 domain. bead flow cytometry, Alexa488-MEK5 binding to MEKK2 mutant. percent response, % at 10 µM. 290,000 compounds, 0.35% hits; in the data active means percent response above about 24%, passing the limit was not always enough
MEKK2 WT-MEK5 = raises or lowers MEK5 binding to wildtype human MEKK2 PB1 domain; Q9Y2U5; bead flow cytometry, Alexa488-MEK5 binding to MEKK2 WT; actives lie on both sides; binding response (% of control), % at 10 µM; 290,000 compounds, 1.1% hits; in the data active means binding response below about 67% or above about 130%
STK33 kinase inh = inhibitors of human STK33 kinase. Q9BYT3. inhibition, % at 10 µM. purified STK33, MBP phosphorylation, ADP-Glo luminescence. 320,000 compounds, 0.073% hits. AID 2661;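 active means inhibition at or above 25%, using the most active replicate where run in duplicate; inactive means inhibition below 25%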
Target sequence (Q9BYT3 whole entry, looked up): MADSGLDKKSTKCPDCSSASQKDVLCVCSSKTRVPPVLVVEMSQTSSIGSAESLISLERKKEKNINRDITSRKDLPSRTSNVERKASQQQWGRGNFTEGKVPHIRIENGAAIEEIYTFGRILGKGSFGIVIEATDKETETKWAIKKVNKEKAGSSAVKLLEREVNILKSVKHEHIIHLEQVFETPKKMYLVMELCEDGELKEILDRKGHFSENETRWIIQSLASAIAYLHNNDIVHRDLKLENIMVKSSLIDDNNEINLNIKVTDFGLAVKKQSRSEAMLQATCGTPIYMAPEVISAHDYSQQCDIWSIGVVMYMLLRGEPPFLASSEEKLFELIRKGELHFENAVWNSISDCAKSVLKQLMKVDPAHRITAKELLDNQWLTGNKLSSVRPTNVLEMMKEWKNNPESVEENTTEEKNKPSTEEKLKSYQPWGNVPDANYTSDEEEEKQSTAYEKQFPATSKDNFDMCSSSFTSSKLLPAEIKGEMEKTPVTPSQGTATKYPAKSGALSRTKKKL
MEKK2wt confirm = raises or lowers MEK5 binding to wildtype human MEKK2, retest. shares compounds with MEKK3 PB1 HTS. 5,900 compounds, 2.4% hits. AID 1892. binding response (% of control), % at 10 µM. bead flow cytometry, Alexa488-MEK5 binding to MEKK2 WT; actives lie on both sides; in the data active means binding response below about 16% or above about 210%; inactive means in between
MEKK2mut-MEK5 = signal of MEK5 binding to mutant human MEKK2, retest; shares compounds with MEKK3 PB1 HTS; bead flow cytometry, Alexa488-MEK5 binding to MEKK2 mutant; percent response, % at 10 µM; 5,900 compounds, 2% hits; in the data active means percent response mostly above about 71%, no sharp cut-off; inactive means mostly below about 38%;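 further: higher means compound restores mutant binding toward wildtype level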
MEKK3 confirm = MEKK3-MEK5 PB1 inhibition, single concentration confirmation | shares compounds with MEKK3 PB1 HTS | bead flow cytometry, Alexa488-MEK5 binding to MEKK3; stronger effect = lower value | binding response (% of control), % at 10 µM | 5,900 compounds, 1.8% hits | AID 1894;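 active means binding response below 72% of control, or above a set upper limit, though filed actives all read lower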;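 further: 100% = DMSO only wells and 0% = binding blocked by excess unlabeled MEK5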
* hit, by the source's call; / = not tested or not shown; [ ] = remark or other dose. The list is not random: actives were taken first. Their share in the collection is about 2.1%.

SMILES	GSK3 alpha inh	GSK3beta inhib	MEKK3 PB1 HTS	MEKK2mut PB1 HTS	MEKK2 WT-MEK5	STK33 kinase inh	MEKK2wt confirm	MEKK2mut-MEK5	MEKK3 confirm
COc1cccc2sc(N(CCN(C)C)C(=O)/C=C/c3cccs3)nc12	-1	-3	101	15	130	0	/	/	/
COc1cc(NC(=O)C2CCN(S(=O)(=O)c3cccnc3)CC2)cc(OC)c1OC	-1	-4	115	25*	114	-1	104	10	108
CCOc1ccc(S(=O)(=O)n2nc(C)c(S(=O)(=O)N3CCOCC3)c2C)cc1	-4	1	99	-3	99	-1	/	/	/
COc1ccc(CNC(=O)C2CC(c3cccc(OC)c3)=NO2)cc1 (stereo not given)	-1	5	82*[inhibitor]	-4	89	-1	103	0	102
CCN(CC(=O)Nc1ccc(NC(C)=O)cc1)C(=O)c1cc(CN2C(=O)c3ccccc3C2=O)ccc1OC	-1	0	/	/	/	-1	/	/	/
CN(CCc1cnn(C)c1)C(=O)C1CCC(=O)N(CC2CCCCC2)C1 (stereo not given)	-2	3	104	3	104	1	/	/	/
Cc1ccnc(NC(=O)C2(c3cccs3)CCOCC2)c1	0	5	145*	0	107	0	1.0*[inhibitor]	-29	2.0*
CCCn1c(N)c(C(=O)NS(=O)(=O)c2ccc(C)cc2)c(=O)n(C)c1=O	1	1	106	-7	96	-1	/	/	/
COCCNC(=O)c1cc2c(=O)n(C)c3ccccc3c2n1C	1	1	101	2	101	1	/	/	/
CC(C)Cn1c(O)c(/C=C2\C=NN=C2c2ccccc2)sc1=S	/	-1	133*	0	100	/	102	4	103
COc1ccc(OCc2n(CC(=O)OC3CC(C)CCC3C(C)C)c3ccccc3[n+]2C)cc1 (stereo not given)	16	3	111	40	162*	1	158	29	108
COC(=O)c1cc(NC(=O)c2ccc(OC)cc2)c(=O)oc1C	-4	-3	101	-3	96	-2	/	/	/
CCCN1CCC(=O)N([C@H](CSc2ccc(OC)cc2)c2ccccc2)CC1	/	-5	129*	4	165*	-1	111	3	103
O=C(Nc1ccc(Oc2ncnc3cc(Cl)ccc23)nc1)c1cccs1	-1	-2	87	-17	93	0	/	/	/
COc1cc(C2c3c(c(C)c(C)oc3=O)Oc3c(C)c(C)oc(=O)c32)ccc1OS(=O)(=O)c1ccc(C)cc1	0	/	/	/	/	0	/	/	/
O=C(NCCCN1CCOCC1)c1cc(Cl)ccc1Cl	-2	7	104	2	105	0	/	/	/
CCCn1nc(C(=O)OCC(=O)c2c(N)n(C)c(=O)n(C)c2=O)c2ccccc2c1=O	-2	6	110	10	111	1	/	/	/
COc1ccc2[nH]c(C)c(-c3csc(N)n3)c2c1	5	0	117	27*	118	0	101	0	101
Cc1ccc(N(C(=O)Cn2nnc3ccccc32)C(C(=O)NCc2ccccc2)c2ccccn2)cc1 (stereo not given)	-6	-2	128*	1	107	0	103	6	104
O=C(N/N=C/c1cccc(F)c1)NC1CCCCC1	3	0	102	16	116	0	/	/	/
COc1ccc(C(CCNC(C)c2ccccc2)c2ccc(F)cc2)cc1 (stereo not given)	3	-4	107	46	156*	0	124	6	103
CCn1cc(C(=O)O)c(=O)c2cc(F)c(N3CCN(C)CC3)cc21	-2	-3	107	3	103	0	/	/	/
O=C(CN1CCOCC1)Nc1ncc(Cc2ccccc2Cl)s1	14	-18	103	4	102	-3	/	/	/
COc1ccc(S(=O)(=O)N2N=C(c3ccc(NS(C)(=O)=O)cc3)CC2c2ccco2)cc1 (stereo not given)	-2	1	101	4	84	0	/	/	/
CCC(C(=O)NCCN1CCOCC1)n1nc(C)n2c(cc3sccc32)c1=O (stereo not given)	-1	1	101	2	101	0	/	/	/
SMILES	GSK3 alpha inh	GSK3beta inhib	MEKK3 PB1 HTS	MEKK2mut PB1 HTS	MEKK2 WT-MEK5	STK33 kinase inh	MEKK2wt confirm	MEKK2mut-MEK5	MEKK3 confirm
CCN(CC)CCN1C(=O)/C(=C\c2ccc(Cl)c([N+](=O)[O-])c2)SC1=Nc1ccc(OC)cc1	3	2	109	36*	197*	2	154	25	108
O=C(NCCCO)c1ccc(CSc2nc3ccccc3c(=O)[nH]2)cc1	2	1	128*	24	113	0	109	9	102
O=c1oc2cc(O)ccc2cc1-c1nc2c(s1)CCc1ccccc1-2	-1	/	91	-7	82	0	/	/	/
Cc1ccc(-c2cc(C(=O)Nc3nccs3)c3ccccc3n2)c(C)c1	0	2	152*	0	106	0	105	-6	101
OCC1(Cc2cccc(Cl)c2)CCCN(Cc2cnn(-c3ccccc3)c2)C1 (stereo not given)	-2	0	94	24	140*	-2	130	20	103
COc1ccc(Cl)cc1NC(=O)CN(C)C(=O)c1sccc1-c1ccccc1	-5	/	/	/	/	-1	/	/	/
CCc1ccc(Nc2n[n+](-c3ccccc3)c(-c3ccc(OC)c(Br)c3)s2)cc1	0	1	109	41*	207*	3	206	73*	113
COc1cccc(CNn2c(-c3cccc(C)c3)nc3ccccc3c2=O)c1	-1	2	107	4	102	-1	/	/	/
COc1ccc2c(CSc3nc4nc(C)cc(C)n4n3)cc(=O)oc2c1	1	-1	122*	6	123	-2	97	-3	100
COc1ccc(/C=N/Nc2ncnc3sc(C)c(C)c23)cc1	-1	-3	133*	1	107	-1	106	-3	102
Nc1ccc(O)c(-c2nc3ccccc3s2)c1	0	-2	94	0	97	-1	/	/	/
COc1ccc(CNCCC(c2ccccc2)c2ccc(OC(C)C)cc2)cc1OC (stereo not given)	-1	1	106	22	151*	-1	147	34	110

Compound activity as filed in PubChem BioAssay.
